Assay results published in ChEMBL document CHEMBL1151466 (Antimicrob Agents Chemother, 2008).

How the values were obtained:
[1] = AUC (0 to 42 days) in Paua New Guinean children with uncomplicated malaria at 10 mg/kg daily for 3 days; assay type: ADME, organism-based; set-up: time < 1008 hr, dose 10 mg/kg; settings: human, plasma
Summary of the method: (§1)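 Children aged 5–10 y with uncomplicated malaria took oral CQ at 10 mg base/kg daily at 0, 24 and 48 h, with single-dose SP given alongside the first dose, without fasting. Heparin plasma was sampled serially to day 42, stored at −80°C, extracted with t-butyl methyl ether, and measured by HPLC-UV at 340 nm. Two-compartment model fitting used 1/y2 weighting.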

[2] = Apparent clearance with respect to bioavailability in human with malaria; assay type: ADME, organism-based; settings: in vivo
Homo sapiens [3] = test: AUC (0 to infinity) in Paua New Guinean children with uncomplicated malaria at 10 mg/kg daily for 3 days; assay type: ADME, organism-based, Plasma; set-up: time infinity, dose 10 mg/kg; settings: in vivo, 72 h; summary of the method: as §1
[4] = Apparent clearance with respect to bioavailability in human; assay type: ADME, organism-based; settings: in vivo
[5] = Volume of distribution at steady state with respect to bioavailability in Paua New Guinean children with uncomplicated malaria at 10 mg/kg daily for 3 days; assay type: ADME, organism-based; settings: human, in vivo, read-out: Vc/F; summary of the method: as §1
Homo sapiens [6] = test: Tlag in Paua New Guinean children with uncomplicated malaria at 10 mg/kg daily for 3 days; assay type: ADME, organism-based; set-up: dose 10 mg/kg; settings: in vivo, 72 h; summary of the method: as §1
[7] = Elimination half life in Paua New Guinean children with uncomplicated malaria at 10 mg/kg daily for 3 days; assay type: ADME, organism-based; set-up: dose 10 mg/kg; settings: human, in vivo, read-out: beta t1/2 (converted); summary of the method: as §1
Plasmodium falciparum [8] = test: Antiplasmodial activity against chloroquine-sensitive Plasmodium falciparum; assay type: functional, organism-based
[9] = AUC (0 to infinity) in Paua New Guinean children with uncomplicated malaria; assay type: ADME, organism-based; set-up: time infinity; settings: human, plasma
Plasmodium falciparum [10] = test: Antiplasmodial activity against chloroquine-resistant Plasmodium falciparum; assay type: functional, organism-based
[11] = AUC (0 to 42 days) in Paua New Guinean children with uncomplicated malaria; assay type: ADME, organism-based; set-up: time < 1008 hr; settings: human, plasma
[12] = Elimination half life in Paua New Guinean children with uncomplicated malaria; assay type: ADME, organism-based; settings: human, in vivo; read-out: beta t1/2 (converted)
[13] = Volume of distribution at steady state with respect to bioavailability in Cambodian children with malaria; assay type: ADME, organism-based; settings: human, in vivo; read-out: Vc/F
[14] = Volume of distribution at steady state with respect to bioavailability in Paua New Guinean children with uncomplicated malaria at 20 mg/kg daily for 3 days; assay type: ADME, organism-based; settings: human, in vivo, read-out: Vc/F
Summary of the method: (§2)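 Children aged 5–10 y with uncomplicated malaria were given oral DHA-PQ at PQ phosphate 20 mg/kg (11.5 mg base/kg) daily at 0, 24 and 48 h, swallowed with water, without fasting. Sampling was serial to day 42. Heparin plasma was stored at −80°C, extracted with hexane-isoamyl alcohol, and assayed by HPLC with UV detection at 340 nm. Parameters came from a two-compartment model with 1/y2 weighting.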

[15] = Apparent clearance with respect to bioavailability in human after fat meal using non-compartmental analysis; assay type: ADME, organism-based; settings: in vivo
[16] = AUC (0 to 42 days) in Paua New Guinean children with uncomplicated malaria at 20 mg/kg daily for 3 days; assay type: ADME, organism-based; set-up: time < 1008 hr, dose 20 mg/kg; settings: human, plasma; summary of the method: as §2
[17] = Apparent clearance with respect to bioavailability in Vietnamese human; assay type: ADME, organism-based; settings: in vivo
[18] = Elimination half life in Cambodian children with malaria; assay type: ADME, organism-based; settings: human, in vivo; read-out: beta t1/2 (converted)
Homo sapiens [19] = species on record: Homo sapiens; test: Volume of distribution at steady state with respect to bioavailability in human after fat meal using non-compartmental analysis; assay type: ADME, organism-based; settings: in vivo
[20] = Volume of distribution at steady state with respect to bioavailability in Vietnamese human; assay type: ADME, organism-based; settings: in vivo, read-out: Vc/F
[21] = AUC (0 to infinity) in Paua New Guinean children with uncomplicated malaria at 20 mg/kg daily for 3 days; assay type: ADME, organism-based; set-up: time infinity, dose 20 mg/kg; settings: human, plasma; summary of the method: as §2
[22] = Elimination half life in Paua New Guinean children with uncomplicated malaria at 20 mg/kg daily for 3 days; assay type: ADME, organism-based; set-up: dose 20 mg/kg; settings: human, in vivo, read-out: beta t1/2 (converted); summary of the method: as §2
[23] = Apparent clearance with respect to bioavailability in Paua New Guinean children with uncomplicated malaria at 20 mg/kg daily for 3 days; assay type: ADME, organism-based; settings: human, in vivo; summary of the method: as §2
Homo sapiens [24] = test: Tlag in Paua New Guinean children with uncomplicated malaria at 20 mg/kg daily for 3 days; assay type: ADME, organism-based; set-up: dose 20 mg/kg; settings: in vivo, 72 h; summary of the method: as §2
[25] = Apparent clearance with respect to bioavailability in human after fasting using non-compartmental analysis; assay type: ADME, organism-based; settings: in vivo

Structure (SMILES): CCN(CC)CCCC(C)Nc1ccnc2cc(Cl)ccc12 (configuration not stated) [CHLOROQUINE]
- AUC at 1008 h [1]: 117 µM·h
- CL/F [2]: 2.17 mL/min/kg
- AUC (Homo sapiens [3]): 122.5 µM·h
- CL/F [4]: 2.17 mL/min/kg
- Vd/F [5]: 154 L/kg
- Tlag (Homo sapiens [6]): 0.55 h
- half-life [7]: 9.71 days

Structure (SMILES): CCNCCCC(C)Nc1ccnc2cc(Cl)ccc12 (configuration not stated) [DESETHYLCHLOROQUINE]
- IC50 (Plasmodium falciparum [8]): 17.8 nM
- AUC(0-inf) [9]: 98.5 µM·h
- IC50 (Plasmodium falciparum [10]): 37.4 nM
- AUC(0-t) at 1008 h [11]: 83.6 µM·h
- half-life [12]: 12.1 days

Structure (SMILES): Clc1ccc2c(N3CCN(CCCN4CCN(c5ccnc6cc(Cl)ccc56)CC4)CC3)ccnc2c1 [PIPERAQUINE]
- Vd/F [13]: 614 L/kg
- Vd/F [14]: 431 L/kg
- IC50 (Plasmodium falciparum [8]): 35.5 nM
- CL/F [15]: 10 mL/min/kg
- AUC at 1008 h [16]: 76.4 µM·h
- CL/F [17]: 16.2 mL/min/kg
- half-life [18]: 13.5 days
- IC50 (Plasmodium falciparum [10]): 40.7 nM
- Vc/F (Homo sapiens [19]): 365 L/kg
- Vd/F [20]: 103 L/kg
- AUC(0-inf) [21]: 87.4 µM·h
- half-life [22]: 17.2 days
- CL/F [23]: 14.2 mL/min/kg
- Tlag (Homo sapiens [24]): 0.89 h
- CL/F [25]: 19 mL/min/kg
